pKi: −log10 of the molar value. Values belong to the molecule of their own block, whether it stands above or below them.
Key:
[1] = Displacement of [3H]DTG from sigma 2 receptor in rat liver membrane after 120 mins; assay type: cell membranes
Outline: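 Rat liver membranes (~300 µg protein) incubated with ~5 nM [3H]DTG plus 1 µM (+)-pentazocine to mask σ1 sites, 120 min at room temperature; 10 µM haloperidol defines nonspecific binding; filtration and scintillation counting. One-site nonlinear regression IC50, converted to Ki by Cheng-Prusoff; mean ± SEM.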

[2] = Selectivity for rat liver sigma 2 receptor over guinea pig brain sigma 1 receptor
[3] = test system: Blood; assay: Biodistribution in blood of mouse EMT6 tumor bearing BALB/c mouse at 10 to 20 uCi after 5 mins; assay type: ADME, organism-based; conditions: in vivo
Outline: (§1)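 EMT-6 cells (5×10^5 in 100 µL PBS) implanted s.c. in scapular region of female Balb/c mice (~2 months, 17-22 g); studied 7-10 days later at ~0.2 cm3 tumor. 18F tracer 10-20 µCi in 100-150 µL saline via tail vein; ≥4 mice per time point; tissue removed at sacrifice, weighed, gamma-counted; %ID/g calculated.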

[4] = test system: Blood; assay: Biodistribution in blood of mouse EMT6 tumor bearing BALB/c mouse at 10 to 20 uCi after 30 mins; assay type: ADME, organism-based; conditions: in vivo, 0.5 h; outline: as §1
[5] = test system: Blood; assay: Biodistribution in blood of mouse EMT6 tumor bearing BALB/c mouse at 10 to 20 uCi after 60 mins; assay type: ADME, organism-based; conditions: in vivo, 1 h; outline: as §1
[6] = test system: Blood; assay: Biodistribution in blood of mouse EMT6 tumor bearing BALB/c mouse at 10 to 20 uCi after 120 mins; assay type: ADME, organism-based; conditions: in vivo, 2 h; outline: as §1
[7] = test system: Lung; assay: Biodistribution in lung of mouse EMT6 tumor bearing BALB/c mouse at 10 to 20 uCi after 5 mins; assay type: ADME, organism-based; conditions: in vivo; outline: as §1
[8] = test system: Lung; assay: Biodistribution in lung of mouse EMT6 tumor bearing BALB/c mouse at 10 to 20 uCi after 30 mins; assay type: ADME, organism-based; conditions: in vivo, 0.5 h; outline: as §1
[9] = test system: Lung; assay: Biodistribution in lung of mouse EMT6 tumor bearing BALB/c mouse at 10 to 20 uCi after 60 mins; assay type: ADME, organism-based; conditions: in vivo, 1 h; outline: as §1
[10] = test system: Lung; assay: Biodistribution in lung of mouse EMT6 tumor bearing BALB/c mouse at 10 to 20 uCi after 120 mins; assay type: ADME, organism-based; conditions: in vivo, 2 h; outline: as §1
[11] = test system: Liver; assay: Biodistribution in liver of mouse EMT6 tumor bearing BALB/c mouse at 10 to 20 uCi after 5 mins; assay type: ADME, organism-based; conditions: in vivo; outline: as §1
[12] = test system: Liver; assay: Biodistribution in liver of mouse EMT6 tumor bearing BALB/c mouse at 10 to 20 uCi after 30 mins; assay type: ADME, organism-based; conditions: in vivo, 0.5 h; outline: as §1
[13] = test system: Liver; assay: Biodistribution in liver of mouse EMT6 tumor bearing BALB/c mouse at 10 to 20 uCi after 60 mins; assay type: ADME, organism-based; conditions: in vivo, 1 h; outline: as §1
[14] = test system: Liver; assay: Biodistribution in liver of mouse EMT6 tumor bearing BALB/c mouse at 10 to 20 uCi after 120 mins; assay type: ADME, organism-based; conditions: in vivo, 2 h; outline: as §1
[15] = test system: Kidney; assay: Biodistribution in kidney of mouse EMT6 tumor bearing BALB/c mouse at 10 to 20 uCi after 5 mins; assay type: ADME, organism-based; conditions: in vivo; outline: as §1
[16] = test system: Kidney; assay: Biodistribution in kidney of mouse EMT6 tumor bearing BALB/c mouse at 10 to 20 uCi after 30 mins; assay type: ADME, organism-based; conditions: in vivo, 0.5 h; outline: as §1
[17] = test system: Kidney; assay: Biodistribution in kidney of mouse EMT6 tumor bearing BALB/c mouse at 10 to 20 uCi after 60 mins; assay type: ADME, organism-based; conditions: in vivo, 1 h; outline: as §1
[18] = test system: Kidney; assay: Biodistribution in kidney of mouse EMT6 tumor bearing BALB/c mouse at 10 to 20 uCi after 120 mins; assay type: ADME, organism-based; conditions: in vivo, 2 h; outline: as §1
[19] = test system: Muscle tissue; assay: Biodistribution in muscle of EMT6 tumor bearing BALB/c mouse at 10 to 20 uCi after 5 mins; assay type: ADME, organism-based; conditions: in vivo; outline: as §1
[20] = test system: Muscle tissue; assay: Biodistribution in muscle of mouse EMT6 tumor bearing BALB/c mouse at 10 to 20 uCi after 30 mins; assay type: ADME, organism-based; conditions: in vivo, 0.5 h; outline: as §1
[21] = test system: Muscle tissue; assay: Biodistribution in muscle of mouse EMT6 tumor bearing BALB/c mouse at 10 to 20 uCi after 60 mins; assay type: ADME, organism-based; conditions: in vivo, 1 h; outline: as §1
[22] = test system: Muscle tissue; assay: Biodistribution in muscle of mouse EMT6 tumor bearing BALB/c mouse at 10 to 20 uCi after 120 mins; assay type: ADME, organism-based; conditions: in vivo, 2 h; outline: as §1
[23] = test system: Adipose tissue; assay: Biodistribution in fat of mouse EMT6 tumor bearing BALB/c mouse at 10 to 20 uCi after 5 mins; assay type: ADME, organism-based; conditions: in vivo; outline: as §1
[24] = test system: Adipose tissue; assay: Biodistribution in fat of mouse EMT6 tumor bearing BALB/c mouse at 10 to 20 uCi after 30 mins; assay type: ADME, organism-based; conditions: in vivo, 0.5 h; outline: as §1
[25] = test system: Adipose tissue; assay: Biodistribution in fat of mouse EMT6 tumor bearing BALB/c mouse at 10 to 20 uCi after 60 mins; assay type: ADME, organism-based; conditions: in vivo, 1 h; outline: as §1
[26] = test system: Adipose tissue; assay: Biodistribution in fat of mouse EMT6 tumor bearing BALB/c mouse at 10 to 20 uCi after 120 mins; assay type: ADME, organism-based; conditions: in vivo, 2 h; outline: as §1
[27] = test system: Heart; assay: Biodistribution in heart of mouse EMT6 tumor bearing BALB/c mouse at 10 to 20 uCi after 5 mins; assay type: ADME, organism-based; conditions: in vivo; outline: as §1
[28] = test system: Heart; assay: Biodistribution in heart of mouse EMT6 tumor bearing BALB/c mouse at 10 to 20 uCi after 30 mins; assay type: ADME, organism-based; conditions: in vivo, 0.5 h; outline: as §1
[29] = test system: Heart; assay: Biodistribution in heart of mouse EMT6 tumor bearing BALB/c mouse at 10 to 20 uCi after 60 mins; assay type: ADME, organism-based; conditions: in vivo, 1 h; outline: as §1
[30] = test system: Heart; assay: Biodistribution in heart of EMT6 tumor bearing BALB/c mouse at 10 to 20 uCi after 120 mins; assay type: ADME, organism-based; conditions: in vivo, 2 h; outline: as §1
[31] = test system: Brain; assay: Biodistribution in brain of EMT6 tumor bearing BALB/c mouse at 10 to 20 uCi after 5 mins; assay type: ADME, organism-based; conditions: in vivo; outline: as §1
[32] = test system: Brain; assay: Biodistribution in brain of EMT6 tumor bearing BALB/c mouse at 10 to 20 uCi after 30 mins; assay type: ADME, organism-based; conditions: in vivo, 0.5 h; outline: as §1
[33] = test system: Brain; assay: Biodistribution in brain of EMT6 tumor bearing BALB/c mouse at 10 to 20 uCi after 60 mins; assay type: ADME, organism-based; conditions: in vivo, 1 h; outline: as §1
[34] = test system: Brain; assay: Biodistribution in brain of mouse EMT6 tumor bearing BALB/c mouse at 10 to 20 uCi after 120 mins; assay type: ADME, organism-based; conditions: in vivo, 2 h; outline: as §1
[35] = test system: Bone; assay: Biodistribution in bone of mouse EMT6 tumor bearing BALB/c mouse at 10 to 20 uCi after 5 mins; assay type: ADME, organism-based, Bone element; conditions: in vivo; outline: as §1
[36] = test system: Bone; assay: Biodistribution in bone of mouse EMT6 tumor bearing BALB/c mouse at 10 to 20 uCi after 30 mins; assay type: ADME, organism-based, Bone element; conditions: in vivo, 0.5 h; outline: as §1
[37] = test system: Bone; assay: Biodistribution in bone of mouse EMT6 tumor bearing BALB/c mouse at 10 to 20 uCi after 60 mins; assay type: ADME, organism-based, Bone element; conditions: in vivo, 1 h; outline: as §1
[38] = test system: Bone; assay: Biodistribution in bone of mouse EMT6 tumor bearing BALB/c mouse at 10 to 20 uCi after 120 mins; assay type: ADME, organism-based, Bone element; conditions: in vivo, 2 h; outline: as §1
[39] = test system: EMT6; assay: Biodistribution in tumor of mouse EMT6 tumor bearing BALB/c mouse at 10 to 20 uCi after 5 mins; assay type: ADME, organism-based; conditions: emt6, 5 min; outline: as §1
[40] = test system: EMT6; assay: Biodistribution in tumor of EMT6 tumor bearing BALB/c mouse 10 to 20 uCi after 30 mins; assay type: ADME, organism-based; conditions: emt6, 0.5 h; outline: as §1
[41] = test system: EMT6; assay: Biodistribution in tumor of mouse EMT6 tumor bearing BALB/c mouse at 10 to 20 uCi after 60 mins; assay type: ADME, organism-based; conditions: emt6, 1 h; outline: as §1
[42] = test system: EMT6; assay: Biodistribution in tumor of mouse EMT6 tumor bearing BALB/c mouse at 10 to 20 uCi after 120 mins; assay type: ADME, organism-based; conditions: emt6, 2 h; outline: as §1

pKi [1]: 9.19
Ratio Ki [2]: 1660
Compound: COc1cc2c(cc1OC)CN(CCCCNC(=O)c1cc(Br)ccc1OCCF)CC2

Drug uptake [3]: 4.6 % ID/g
Drug uptake [4]: 4.3 % ID/g
Drug uptake [5]: 3.39 % ID/g
Drug uptake [6]: 1.92 % ID/g
Drug uptake [7]: 9.71 % ID/g
Drug uptake [8]: 4.07 % ID/g
Drug uptake [9]: 2.34 % ID/g
Drug uptake [10]: 1.36 % ID/g
Drug uptake [11]: 37.26 % ID/g
Drug uptake [12]: 17.35 % ID/g
Drug uptake [13]: 7.31 % ID/g
Drug uptake [14]: 4.25 % ID/g
Drug uptake [15]: 36.07 % ID/g
Drug uptake [16]: 17.43 % ID/g
Drug uptake [17]: 9.36 % ID/g
Drug uptake [18]: 3.92 % ID/g
Drug uptake [19]: 1.52 % ID/g
Drug uptake [20]: 1.12 % ID/g
Drug uptake [21]: 0.83 % ID/g
Drug uptake [22]: 0.6 % ID/g
Drug uptake [23]: 2.32 % ID/g
Drug uptake [24]: 1.04 % ID/g
Drug uptake [25]: 0.62 % ID/g
Drug uptake [26]: 0.44 % ID/g
Drug uptake [27]: 3.22 % ID/g
Drug uptake [28]: 2.37 % ID/g
Drug uptake [29]: 1.61 % ID/g
Drug uptake [30]: 1 % ID/g
Drug uptake [31]: 0.55 % ID/g
Drug uptake [32]: 0.44 % ID/g
Drug uptake [33]: 0.36 % ID/g
Drug uptake [34]: 0.37 % ID/g
Drug uptake [35]: 2.59 % ID/g
Drug uptake [36]: 1.31 % ID/g
Drug uptake [37]: 0.99 % ID/g
Drug uptake [38]: 1.67 % ID/g
Drug uptake [39]: 2.54 % ID/g
Drug uptake [40]: 2.81 % ID/g
Drug uptake [41]: 2.72 % ID/g
Drug uptake [42]: 1.92 % ID/g
Compound: COc1cc2c(cc1OC)CN(CCCCNC(=O)c1cc(I)ccc1OCC[18F])CC2
